Experiment [1] is described as follows: Coronary vasoactivity as molar potency ratio (MPR), the quotient of ED50 of adenosine by that of the test nucleoside. It counts as functional. Put shortly: (§1)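 Dogs anesthetized with morphine-thiamylal-fluothane. MPR is ED50 of adenosine divided by ED50 of test nucleoside. Dog-to-dog variation in MPR about ±10%.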
In experiment [2] the test system is Coxsackievirus B4. As to the kind of experiment: Compound was tested for antiviral activity (minimum inhibition concentration) in HeLa cells coxsackie virus type 4. It counts as functional. To be noted: Enterovirus B. Put shortly:
(§2)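 Inhibition of virus-induced cytopathogenicity, scored as minimum inhibitory concentration (µg/mL) in the host cell monolayers listed: HSV-1 (KOS) and HSV-2 (G) in primary rabbit kidney cells; measles, reovirus type 1, parainfluenza type 3, Coxsackie B4 and Sindbis in Vero cells; Coxsackie and polio in HeLa cells. Minimum cytotoxic concentration taken as microscopically detectable alteration of normal cell morphology; highest concentration tested 400 µg/mL.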

The subject of experiment [3] is Coxsackievirus B4. As to the kind of experiment: Compound was tested for antiviral activity (minimum inhibition concentration) in Vero cells coxsackie virus type B4. Format: functional. To be noted: Enterovirus B. Put shortly: as §2
The subject of a further experiment is Human alphaherpesvirus 1. As to the kind of experiment: Compound was tested for antiviral activity against herpes simplex virus-1(KOS) in primary rabbit kidney cells. It counts as functional. Put shortly:
as §2

In another experiment the test system is Human alphaherpesvirus 2. Kind of experiment: Compound was tested for antiviral activity against herpes simplex virus-2(G) in primary rabbit kidney cells. Format: functional. Put shortly:
as §2

Another experiment has as its system Measles morbillivirus. As to the kind of experiment: Compound was tested for antiviral activity against measles virus in vero cells. Format: functional. Put shortly:
as §2

For the next experiment, the system named is Human respirovirus 3. Kind of experiment: Compound was tested for antiviral activity (minimum inhibition concentration) in Vero cells parainfluenza virus type 3. It counts as functional. Put shortly:
as §2

The subject of another experiment is Poliovirus 1. Kind of experiment: Compound was tested for antiviral activity (minimum inhibition concentration) in HeLa cells polio virus type 1. To be noted: Enterovirus C. It counts as functional.
In experiment [4] the test system is Mammalian orthoreovirus 1. Kind of experiment: Compound was tested for antiviral activity (minimum inhibition concentration) in Vero cells reovirus type 1. Format: functional. Put shortly: as §2
Another experiment concerns Sindbis virus. As to the kind of experiment: Compound was tested for antiviral activity (minimum inhibition concentration) in Vero cells sindbis virus. It counts as functional. Put shortly: as §2
Experiment [5] deals with Vesicular stomatitis virus. As to the kind of experiment: Compound was tested for antiviral activity (minimum inhibition concentration) in HeLa cells vesicular stomatitis virus (VSV). It counts as functional.
Experiment [6] has as its system Vesicular stomatitis virus. Kind of experiment: Compound was tested for antiviral activity against vesicular stomatitis virus in primary rabbit kidney cells. Format: functional.
In a further experiment the test system is Vaccinia virus. As to the kind of experiment: Compound was tested for antiviral activity against vaccinia virus in primary rabbit kidney cells. It counts as functional. To be noted: Orthopoxvirus vaccinia.
Experiment [7] deals with L1210. As to the kind of experiment: Effect of compound on the incorporation of nucleic acid precursor into L1210 cells (cpm x 10e-3),precursors used along with compound were [14C]uridine. Format: functional, Mus musculus. Put shortly: (§3)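 L1210 suspension cultures in RPMI 1640 with 10% horse serum, at 37 °C, preincubated 90 min with or without test compound at 1 mM. 14C-precursor (cytidine, uridine, adenosine or thymidine) then added to 0.04 µCi/mL final and incubated a further 30 min. Cells pelleted and Schmidt-Thannhauser fractionation gave acid-soluble, RNA and DNA fractions, counted by scintillation. Duplicate flasks; results as cpm ×10^-3 and % of control.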

In experiment [8] the test system is L1210. As to the kind of experiment: Effect of compound on the incorporation of nucleic acid precursor into L1210 cells (cpm x 10e-3), precursors used along with compound were [14C]-Adenosine. Format: functional, Mus musculus. Put shortly:
as §3

For experiment [9], the system named is L1210. Kind of experiment: Effect of compound on the incorporation of nucleic acid precursor into L1210 cells (cpm x 10e-3), precursors used along with compound were [14C]cytidine. It counts as functional, Mus musculus. Put shortly:
as §3

Experiment [10] has as its system L1210. As to the kind of experiment: Effect of compound on the incorporation of nucleic acid precursor into L1210 cells (cpm x 10e-3),precursors used along with compound were [14C]cytidine. It counts as functional, Mus musculus. Put shortly: as §3
Experiment [11] can be described thus: Coronary vasoactivity (molar potency ratio (MPR), the quotient of ED50 of adenosine by that of the test nucleoside)Dog to dog variations in MPR are about +/-10%. Format: functional. Put shortly: as §1

Seven compounds from ChEMBL document CHEMBL1122693, “Biological activity and a modified synthesis of 8-amino-3-beta-D-ribofuranosyl-1,2,4-triazolo[4,3-a]pyrazine, an isomer of formycin” (1984) can be followed below.

Each structure is given as a SMILES string. In brackets after ≈: the same amount, converted by molar mass. Several values for one entry are separate records, joined by “and”; a condition that tells them apart may be missing. Identical values can stand only once.

With `Nc1ncnc2c1ccn2[C@@H]1O[C@H](CO)[C@@H](O)[C@H]1O`, the MPR in [1] was 0.071.

As to `Nc1ncnc2c1nnn2[C@@H]1O[C@H](CO)[C@@H](O)[C@H]1O`, the MPR in [1] was 0.042.

For `Nc1nnnc2c1ncn2[C@@H]1O[C@H](CO)[C@@H](O)[C@H]1O`, in experiment [1], the MPR worked out at 0.15.

`Nc1nccc2c1ncn2[C@@H]1O[C@H](CO)[C@@H](O)[C@H]1O`: the MIC with Coxsackievirus B4 [2] amounted to 40 µg/mL (≈ 150 µM); in the experiment with Coxsackievirus B4 [3] it was 4 µg/mL (≈ 15 µM); against Human alphaherpesvirus 1, 40 µg/mL (≈ 150 µM); against Human alphaherpesvirus 2, 10 µg/mL (≈ 37.6 µM); with Measles morbillivirus, 40 µg/mL (≈ 150 µM); with Human respirovirus 3, 2 µg/mL (≈ 7.51 µM). Also, the MIC against Poliovirus 1 amounted to 40 µg/mL (≈ 150 µM); in [4], 4 µg/mL (≈ 15 µM); in the experiment with Sindbis virus it was 40 µg/mL (≈ 150 µM); in [5], 10 µg/mL (≈ 37.6 µM); in experiment [6] it was 7 µg/mL (≈ 26.3 µM); against Vaccinia virus, 7 µg/mL (≈ 26.3 µM).

Consider `Nc1ncnc2c([C@@H]3O[C@H](CO)[C@@H](O)[C@H]3O)[nH]nc12` [FORMYCIN], for which the MIC against Coxsackievirus B4 [2] was at least 200 µg/mL; against Coxsackievirus B4 [3], at least 40 µg/mL; in the experiment on Human alphaherpesvirus 1, 4 µg/mL (≈ 15 µM); in the experiment on Human alphaherpesvirus 2 it was 4 µg/mL (≈ 15 µM); in the experiment with Measles morbillivirus, at least 40 µg/mL; against Human respirovirus 3 it was at least 40 µg/mL. Moreover, the MIC against Poliovirus 1 is 10 µg/mL (≈ 37.4 µM); in experiment [4], at least 40 µg/mL; in the experiment on Sindbis virus, at least 40 µg/mL; in [5], 10 µg/mL (≈ 37.4 µM); in experiment [6], 2 µg/mL (≈ 7.48 µM); in the experiment with Vaccinia virus it was 4 µg/mL (≈ 15 µM). In experiment [1], the MPR was 0.043.

For the compound `Nc1nccn2c([C@@H]3O[C@H](CO)[C@@H](O)[C@H]3O)nnc12`, the MIC in the experiment on Coxsackievirus B4 [2] is over 400 µg/mL; in the experiment on Coxsackievirus B4 [3], 200 µg/mL (≈ 748 µM); in the experiment with Human alphaherpesvirus 1 it was over 400 µg/mL; against Human alphaherpesvirus 2, 200 µg/mL (≈ 748 µM); in the experiment on Measles morbillivirus, 200 µg/mL (≈ 748 µM); in the experiment on Human respirovirus 3 it was 100 µg/mL (≈ 374 µM). Besides, the MIC is over 400 µg/mL in the experiment on Poliovirus 1; 200 µg/mL (≈ 748 µM) in experiment [4]; 300 µg/mL (≈ 1120 µM) in the experiment with Sindbis virus; 150 µg/mL (≈ 561 µM) in experiment [5]; 100 µg/mL (≈ 374 µM) in [6]; 100 µg/mL (≈ 374 µM) in the experiment with Vaccinia virus. Also, the Fraction in the experiment with L1210 [7] was determined as 24. In the experiment with L1210 [8], the RNA fraction is 24 and 19.8. Also, the Total uptake in the experiment on L1210 [9] is 128.8 and 161.7; with L1210 [10], 50.4. Besides, in [11], the MPR is 0.0015.

Regarding `NC(=O)c1ncn([C@@H]2O[C@H](CO)[C@@H](O)[C@H]2O)n1` [RIBAVIRIN], the MIC in the experiment on Coxsackievirus B4 [2] was 20 µg/mL (≈ 81.9 µM); against Coxsackievirus B4 [3], 200 µg/mL (≈ 819 µM); in the experiment with Human alphaherpesvirus 1, over 400 µg/mL; in the experiment on Human alphaherpesvirus 2, over 400 µg/mL; against Measles morbillivirus it was 20 µg/mL (≈ 81.9 µM); in the experiment on Human respirovirus 3, 10 µg/mL (≈ 40.9 µM). Further, the MIC against Poliovirus 1 is 10 µg/mL (≈ 40.9 µM); in experiment [4], 100 µg/mL (≈ 409 µM); against Sindbis virus it was 40 µg/mL (≈ 164 µM); in experiment [5], 20 µg/mL (≈ 81.9 µM); in experiment [6], 20 µg/mL (≈ 81.9 µM); with Vaccinia virus, 20 µg/mL (≈ 81.9 µM).
